# Results collected from several papers.
# Lines come from different studies, so protocols differ.
# Target: Casein kinase I isoform delta (CSNK1D, Homo sapiens, UniProt P48730)
SMILES,assay,setting,remaining binding [%]
CCOCCn1cc(C(=O)Nc2ccc(-n3nc(-c4cccnc4)cc3C(F)(F)F)cn2)ccc1=O,"cell-free assay, competition with immobilised ligand",1 µM,100
O=C(Nc1c[nH]nc1C(=O)NC1CCNCC1)c1cc(F)cc(F)c1,"binding, competition with immobilised ligand",1 µM,95
O=C(c1ccc(Nc2nccc(-c3cc4ccccc4s3)n2)cc1)N1CCC(N2CCCC2)CC1,"binding, competition with immobilised ligand",1 µM,100
CNCc1ccccc1-c1csc([C@@H](C)Nc2nc(C)nc3cc(OC)c(OC)cc23)c1,"cell-free assay, competition with immobilised ligand",1 µM,82
N[C@@H]1CCN(c2nccc(-c3cnn4ncccc34)n2)C1,binding,1 µM,14
Nc1ncc2c(n1)-c1c([nH]c3ccc(C#CC4CC4)cc13)CCCC2,"binding, competition with immobilised ligand",1 µM,91
Cc1cc(C)c(-n2ccn3nc(-c4cccnc4)cc23)cc1NC(=O)c1cc(C#N)cc(S(F)(F)(F)(F)F)c1,"cell-free assay, competition with immobilised ligand",0.1 µM,100
COc1cnc(Nc2cccc(S(N)(=O)=O)c2)nc1N1CCN(c2ccccc2)C(=O)C1,"binding, competition with immobilised ligand",1 µM,98
CN(C)c1ncc(F)c(-c2cnn3ncccc23)n1,binding,1 µM,100
CCN1CCN(Cc2ccc(C(=O)Nc3ccc(C)c(Oc4ccc5c(c4)CC(=O)N5)c3)cc2C(F)(F)F)CC1,"binding, competition with immobilised ligand",1 µM,88
O=C(Nc1cccnn1)N1CCC(=Cc2cccc(Oc3ccc(C(F)(F)F)cn3)c2)CC1,"cell-free assay, competition with immobilised ligand",1 µM,100
NC(=O)c1nc(Nc2ccccc2)sc1NC(=O)C1CCCCC1,"cell-free assay, competition with immobilised ligand",10 µM,6.8
N#Cc1ccccc1CSc1nnc2c(n1)[nH]c1ccccc12,"binding, competition with immobilised ligand",10 µM,86
CNC(=O)[C@@H]1CC[C@@H](n2c(-c3ccc4cnccc4c3)nc3ccc(C(=O)NCc4cccc(C(N)=O)c4)cc32)C1,"binding, competition with immobilised ligand",1 µM,100
Cc1cnn2ncc(-c3ccnc(N(C)C)n3)c2c1,binding,1 µM,69
FC(F)(F)Oc1cccc(-c2cnc3ccc(-c4ccncc4)nn23)c1,"cell-free assay, competition with immobilised ligand",5 µM,56
O=C(c1ccc(Nc2ncc(Cl)c(-c3ccc(Cl)s3)n2)cc1)N1CCC(N2CCCC2)CC1,"binding, competition with immobilised ligand",1 µM,100
C[C@@H]1CN(c2cc(-c3n[nH]c4ccc(OC5(C)CC5)cc34)ncn2)C[C@H](C)O1,"cell-free assay, competition with immobilised ligand",0.1 µM,80
CN(CCCC(F)(F)F)c1nccc(-c2cnn3ncccc23)n1,binding,1 µM,100
CN(C)c1ncnc(-c2ccc3nc(Nc4cc(CN5CCN(C(=O)CC(F)(F)F)CC5)ccn4)[nH]c3c2)c1Cl,"cell-free assay, competition with immobilised ligand",1 µM,83
c1cnn2ncc(-c3ccnc(N4CCC45COC5)n3)c2c1,binding,1 µM,41
Cc1cnc(Nc2ccc(C(=O)N3CCC(N4CCCC4)CC3)cc2)nc1-c1cc2ccccc2s1,"binding, competition with immobilised ligand",1 µM,100
Cc1c(NC(=O)c2cc(C(N)=O)nc3cc(F)ccc23)c(C(F)(F)F)nn1Cc1ccc(C(C)(C)C)cc1,"cell-free assay, competition with immobilised ligand",1 µM,81
C[C@@H]1CCN(c2nccc(-c3cnn4ncccc34)n2)C1,binding,1 µM,64
